According to ChEMBL document CHEMBL5678802, “Small-molecule p21-activated kinase inhibitor PF-3758309 is a potent inhibitor of oncogenic signaling and tumor growth” (Proc Natl Acad Sci U S A, 2010):
Active and inactive are the calls of the source. The rule behind the calls is not given here.

Legend:
MCF10 = test: Antiproliferative activity against human MCF10 cells assessed as inhibition of cell proliferation incubated for 3 days by CellTiter-Glo Luminescent Cell Viability Assay; format: functional, cell-based; settings: MCF10, 72 h
Procedure, shortened: (§1)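 Cancer cell lines seeded in 384-well plates on day 1; compound added on day 2 and left for 3 days. On day 5 all medium was aspirated, and viable cells were quantified by CellTiter-Glo luminescence, which measures cellular ATP. Dose-dependent effects on proliferation were determined.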

[1] = target: T1, Serine/threonine-protein kinase D1 (Homo sapiens, UniProt Q15139); test: Inhibition of human PKCmu in presence of ATP
T1 sequence (Q15139 whole entry): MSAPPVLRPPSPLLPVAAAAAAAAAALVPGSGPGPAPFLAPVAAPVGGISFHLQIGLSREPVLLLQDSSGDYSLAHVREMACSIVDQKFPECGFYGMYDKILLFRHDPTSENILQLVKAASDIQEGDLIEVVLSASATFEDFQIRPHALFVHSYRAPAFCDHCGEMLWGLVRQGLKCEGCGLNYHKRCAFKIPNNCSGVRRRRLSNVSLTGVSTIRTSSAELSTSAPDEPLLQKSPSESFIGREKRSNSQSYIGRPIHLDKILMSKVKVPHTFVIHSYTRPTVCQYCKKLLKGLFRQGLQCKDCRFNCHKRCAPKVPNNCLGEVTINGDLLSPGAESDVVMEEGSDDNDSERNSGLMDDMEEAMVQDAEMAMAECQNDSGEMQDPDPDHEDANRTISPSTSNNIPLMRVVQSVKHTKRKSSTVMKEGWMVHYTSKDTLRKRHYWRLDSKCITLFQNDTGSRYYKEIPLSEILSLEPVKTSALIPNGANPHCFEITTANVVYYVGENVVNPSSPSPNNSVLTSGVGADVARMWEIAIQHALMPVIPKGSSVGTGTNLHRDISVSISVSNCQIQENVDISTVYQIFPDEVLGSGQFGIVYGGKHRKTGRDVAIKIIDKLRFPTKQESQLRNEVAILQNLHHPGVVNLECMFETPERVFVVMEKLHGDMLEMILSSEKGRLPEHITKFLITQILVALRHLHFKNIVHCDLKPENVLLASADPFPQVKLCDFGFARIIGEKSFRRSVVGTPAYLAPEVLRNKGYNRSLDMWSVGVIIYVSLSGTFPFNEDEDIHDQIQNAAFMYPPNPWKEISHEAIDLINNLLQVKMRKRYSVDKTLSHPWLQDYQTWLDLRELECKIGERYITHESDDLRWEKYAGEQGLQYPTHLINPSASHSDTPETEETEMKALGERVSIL

[2] = target: Tyrosine-protein kinase Fyn (Homo sapiens, UniProt P06241); test: Inhibition of human FYN in presence of ATP relative to control; settings: concentration not given here
RKO = test: Antiproliferative activity against human RKO cells assessed as inhibition of cell proliferation incubated for 3 days by CellTiter-Glo Luminescent Cell Viability Assay; format: functional, cell-based; settings: 72 h
Procedure, shortened: (§2)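 Cells of each line were plated in 384-well plates on day 1 and exposed to compound from day 2 for 3 days. On day 5 all medium was aspirated. Viable cell number was read by CellTiter-Glo luminescence, which quantifies cellular ATP.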

NCI-H520 = test: Inhibition of anchorage independent cell growth in human NCI-H520 cells incubated for 6 days by Alamar blue reagent based fluorescence plate reader analysis; format: functional; settings: NCI-H520, 144 h
[3] = target: T2, Serine/threonine-protein kinase PAK 4 (Homo sapiens, UniProt O96013)
HCC1395 = test: Antiproliferative activity against human HCC1395 cells assessed as inhibition of cell proliferation incubated for 3 days by CellTiter-Glo Luminescent Cell Viability Assay; format: functional, cell-based; settings: HCC1395, 72 h; procedure, shortened: as §1
HCT-116 [4] = test: Antitumor activity against human HCT-116 cells xenografted in nude mouse assessed as tumor growth inhibition at 15 mg/kg, po administered twice daily for 9 to 18 days relative to control; format: functional; settings: time 9-18 day, read-out: TGI
HCT-116 [5] = test: Induction of cell cycle arrest in human HCT-116 cells assessed as accumulation of cells at S phase at 100 nM measured after 48 hrs by fluorescence activated cell sorter analysis (reference value: 26.15%); format: functional
HCT-116 [6] = test: Induction of cell cycle arrest in human HCT-116 cells assessed as accumulation of cells at G2/M phase at 100 nM measured after 48 hrs by fluorescence activated cell sorter analysis (reference value: 19.78%); format: functional
[7] = target: T1, Serine/threonine-protein kinase D1; test: Inhibition of human PKCmu in presence of ATP by cellular assay
[8] = Antiproliferative activity against human PaTu 8902 cells assessed as inhibition of cell proliferation incubated for 3 days by CellTiter-Glo Luminescent Cell Viability Assay; format: functional, cell-based; settings: PaTu 8902, 72 h; procedure, shortened: as §2
[9] = Antiproliferative activity against human GTL16S4 acquired resistance cells assessed as inhibition of cell proliferation incubated for 3 days by CellTiter-Glo Luminescent Cell Viability Assay; format: functional, cell-based; settings: 72 h; procedure, shortened: as §1
NCI-H358 = test: Inhibition of anchorage independent cell growth in human NCI-H358 cells incubated for 6 days by Alamar blue reagent based fluorescence plate reader analysis; format: functional; settings: NCI-H358, 144 h
HuP-T3 = test: Antiproliferative activity against human HuP-T3 cells assessed as inhibition of cell proliferation incubated for 3 days by CellTiter-Glo Luminescent Cell Viability Assay; format: functional, cell-based; settings: HuP-T3, 72 h; procedure, shortened: as §1
[10] = Antiproliferative activity against human 184A1 cells assessed as inhibition of cell proliferation incubated for 3 days by CellTiter-Glo Luminescent Cell Viability Assay; format: functional, cell-based; settings: 184A1, 72 h; procedure, shortened: as §1
HPAF-II = test: Antiproliferative activity against human HPAF-II cells assessed as inhibition of cell proliferation incubated for 3 days by CellTiter-Glo Luminescent Cell Viability Assay; format: functional, cell-based; settings: 72 h; procedure, shortened: as §1
HCT-116 [11] = test: Antitumor activity against human HCT-116 cells xenografted in nude mouse assessed as reduction in Src phosphorylation at Y527 residue at 15 to 150 mg/kg/day administered via pump for 18 hrs by Reverse-Phase protein array analysis; format: functional, organism-based; settings: dose 15-150 mg/kg/day
HCT-116 [12] = test: Induction of cell cycle arrest in human HCT-116 cells assessed as accumulation of cells at sub G1 phase at 100 nM measured after 48 hrs by fluorescence activated cell sorter analysis (reference value: 1.84%); format: functional
MDA-MB-436 = test: Antiproliferative activity against human MDA-MB-436 cells assessed as inhibition of cell proliferation incubated for 3 days by CellTiter-Glo Luminescent Cell Viability Assay; format: functional, cell-based; settings: MDA-MB-436, 72 h; procedure, shortened: as §1
HCT-116 [13] = test: Antitumor activity against human HCT-116 cells xenografted in nude mouse assessed as reduction in GSK3beta phosphorylation at S21 residue at 15 to 150 mg/kg/day administered via pump for 18 hrs by Reverse-Phase protein array analysis; format: functional, organism-based; settings: dose 15-150 mg/kg/day
LS-123 = test: Antiproliferative activity against human LS-123 cells assessed as inhibition of cell proliferation incubated for 3 days by CellTiter-Glo Luminescent Cell Viability Assay; format: functional, cell-based; settings: LS-123, 72 h; procedure, shortened: as §1
[14] = target: T2, Serine/threonine-protein kinase PAK 4; settings: dose 50.0 µM

T2 sequence (O96013 whole entry, looked up): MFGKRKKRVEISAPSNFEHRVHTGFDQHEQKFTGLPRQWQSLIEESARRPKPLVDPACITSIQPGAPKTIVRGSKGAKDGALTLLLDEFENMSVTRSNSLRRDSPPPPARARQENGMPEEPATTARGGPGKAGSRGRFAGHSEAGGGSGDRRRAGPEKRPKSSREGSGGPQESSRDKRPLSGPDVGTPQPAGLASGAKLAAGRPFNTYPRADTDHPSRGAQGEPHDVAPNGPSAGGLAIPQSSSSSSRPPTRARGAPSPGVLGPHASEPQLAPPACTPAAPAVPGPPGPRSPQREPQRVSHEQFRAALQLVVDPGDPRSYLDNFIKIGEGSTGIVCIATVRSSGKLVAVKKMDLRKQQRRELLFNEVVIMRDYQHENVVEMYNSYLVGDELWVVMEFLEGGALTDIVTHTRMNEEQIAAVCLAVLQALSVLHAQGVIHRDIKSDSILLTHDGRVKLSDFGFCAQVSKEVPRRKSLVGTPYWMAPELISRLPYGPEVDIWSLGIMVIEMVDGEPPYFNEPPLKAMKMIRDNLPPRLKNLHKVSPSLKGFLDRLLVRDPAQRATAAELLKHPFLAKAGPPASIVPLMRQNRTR
Chain of Tyrosine-protein kinase Fyn (P06241 2-537 limits assumed): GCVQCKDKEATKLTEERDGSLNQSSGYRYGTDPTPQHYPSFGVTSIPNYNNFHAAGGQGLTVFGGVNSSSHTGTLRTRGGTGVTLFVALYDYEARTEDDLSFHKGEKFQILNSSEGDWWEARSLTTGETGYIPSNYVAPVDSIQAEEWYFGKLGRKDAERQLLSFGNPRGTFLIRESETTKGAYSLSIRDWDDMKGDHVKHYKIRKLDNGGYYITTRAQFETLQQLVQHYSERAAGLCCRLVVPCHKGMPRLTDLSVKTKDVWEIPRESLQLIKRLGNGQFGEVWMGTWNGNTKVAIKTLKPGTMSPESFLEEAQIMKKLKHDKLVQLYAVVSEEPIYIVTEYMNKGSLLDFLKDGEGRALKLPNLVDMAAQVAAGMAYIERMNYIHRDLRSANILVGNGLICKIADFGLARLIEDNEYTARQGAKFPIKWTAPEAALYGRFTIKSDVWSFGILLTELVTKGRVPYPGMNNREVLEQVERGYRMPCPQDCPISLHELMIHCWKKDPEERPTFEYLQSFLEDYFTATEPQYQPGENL

Molecule `Cc1nc(Nc2n[nH]c3c2CN(C(=O)N[C@H](CN(C)C)c2ccccc2)C3(C)C)c2sccc2n1` [PF-03758309] has an IC50 (MCF10) of 0.21 nM, an IC50 [1] of 21 nM and an inhibition [2] of 95%. For the same molecule, the IC50 (RKO) was 1.8 nM, the IC50 (NCI-H520) was 1.13 nM and the T1/2 [3] was 1.13 min. For the same molecule, the IC50 (HCC1395) was 1.6 nM, the inhibition in vivo at 15 mg/kg (HCT-116 [4]) was 79% and the Activity (HCT-116 [5]) was 14.37%. For the same molecule, the Activity (HCT-116 [6]) was 23.08%, the IC50 [7] was 2830 nM and the IC50 [8] was 27 nM. For the same molecule, the IC50 [9] was 10000 nM, the IC50 (NCI-H358) was 7.7 nM and the IC50 (HuP-T3) was 280 nM. For the same molecule, the IC50 [10] was 0.83 nM, the IC50 (HPAF-II) was 517 nM and the Activity (HCT-116 [11]) was “Active”. The Activity (HCT-116 [12]) was 12.43%, the IC50 (MDA-MB-436) was 0.79 nM and the Activity (HCT-116 [13]) was “Active”. For the same molecule, the IC50 (LS-123) was 10000 nM and the deltaH [14] was -5 kcal/mol.
